Activity calls are given as the source filed them. The calls are words filed in the database; no cut-off is given here.
Key:
Nucleic Acid [1] = test: Ratio of drug level in brain to blood in ddY mouse at 11.1 kBq, iv after 30 min by gamma counting; type: ADME, organism-based; settings: 0.5 h
Mus musculus [2] = test: In vivo binding affinity to GlyT1 in ddY mouse brain midbrain at 33.3 kBq, iv after 60 mins in presence of N-Me-SSR504734 2 mg/kg, iv administered 15 mins prior to compound administration relative to control; type: functional
Liver [3] = test: Drug uptake in ddY mouse liver at 11.1 kBq, iv after 0.5 min by gamma counting; type: ADME, organism-based; settings: in vivo
Summary of the method: (§1)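 Male ddY mice (6 weeks, 30–35 g) were given about 11.1 kBq of [125I]tracer in 0.1 mL i.v. via the tail vein. At each time point the animals were killed and organs dissected, weighed and gamma-counted. Uptake is expressed as % injected dose per gram of tissue, mean ± SD, n = 5–6.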

[4] = Metabolic stability in ddY mouse brain assessed as compound remaining at 185 kBq after 5 mins by radio-TLC; type: ADME, tissue-based; settings: read-out: Stability
Spleen = test: Drug uptake in ddY mouse spleen at 11.1 kBq, iv after 15 min by gamma counting; type: ADME, organism-based; settings: in vivo; summary of the method: as §1
Brain = test: Drug uptake in ddY mouse brain at 11.1 kBq, iv after 15 min by gamma counting; type: ADME, organism-based; settings: in vivo
Summary of the method: (§2)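 Male ddY mice (6 weeks, 30–35 g) received about 11.1 kBq [125I]tracer in 0.1 mL i.v. via tail vein. Killed at set times, organs dissected and weighed, radioactivity gamma counted. Reported as % injected dose/g tissue, mean ± SD, n = 5–6.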

Blood [5] = test: Drug uptake in ddY mouse blood at 11.1 kBq, iv after 180 min by gamma counting; type: ADME, organism-based; settings: in vivo, 3 h; summary of the method: as §2
Liver [6] = test: Drug uptake in ddY mouse liver at 11.1 kBq, iv after 5 min by gamma counting; type: ADME, organism-based; settings: in vivo; summary of the method: as §1
Nucleic Acid [7] = test: Ratio of drug level in brain to blood in ddY mouse at 11.1 kBq, iv after 60 min by gamma counting; type: ADME, organism-based; settings: 1 h
Mus musculus [8] = test: In vivo binding affinity to GlyT1 in ddY mouse brain medullary region at 33.3 kBq, iv after 60 mins in presence of nonradioactive compound 2 mg/kg, iv administered 15 mins prior to compound administration relative to control; type: functional, Medulla of organ
Blood [9] = test: Drug uptake in ddY mouse blood at 11.1 kBq, iv after 5 min by gamma counting; type: ADME, organism-based; settings: in vivo; summary of the method: as §2
[10] = Metabolic stability in ddY mouse brain assessed as compound remaining at 185 kBq after 60 mins by radio-TLC; type: ADME, tissue-based; settings: read-out: Stability
[11] = molecular target: T1, Sodium- and chloride-dependent glycine transporter 1 (Rattus norvegicus) (UniProt P28572); test: Binding affinity to GlyT1 in rat brain corpus callosum at 0.03 to 0.04 nM preincubated for 20 mins in binding buffer before compound addition measured after 30 mins by autoradiography in presence of 0.01 mM NMDA receptor glycine site antagonist L-701,324 relative to control; type: tissue-based; settings: tested as the 125I-labelled form
T1 sequence (whole entry): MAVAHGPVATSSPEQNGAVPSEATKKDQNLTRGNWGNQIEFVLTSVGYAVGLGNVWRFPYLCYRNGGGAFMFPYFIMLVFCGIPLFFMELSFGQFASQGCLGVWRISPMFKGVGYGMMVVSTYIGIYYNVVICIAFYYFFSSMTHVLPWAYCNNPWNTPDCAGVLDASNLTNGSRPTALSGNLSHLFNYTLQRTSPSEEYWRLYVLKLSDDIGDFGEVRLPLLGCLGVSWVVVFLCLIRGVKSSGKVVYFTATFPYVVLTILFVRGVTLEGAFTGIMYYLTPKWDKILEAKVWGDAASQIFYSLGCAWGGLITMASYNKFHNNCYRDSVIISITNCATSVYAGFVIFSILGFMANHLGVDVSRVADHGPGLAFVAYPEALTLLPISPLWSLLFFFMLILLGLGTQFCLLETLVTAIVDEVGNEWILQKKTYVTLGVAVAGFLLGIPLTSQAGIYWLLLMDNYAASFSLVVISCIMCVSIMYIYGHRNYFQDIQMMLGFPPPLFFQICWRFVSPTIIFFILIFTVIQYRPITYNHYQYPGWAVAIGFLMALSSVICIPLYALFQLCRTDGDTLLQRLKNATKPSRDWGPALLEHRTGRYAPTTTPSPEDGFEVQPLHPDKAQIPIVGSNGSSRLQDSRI
Summary of the method: (§3)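 Rat brain sagittal sections (20 µm) preincubated 20 min at 25 °C in Tris-HCl buffer pH 7.5 (NaCl, KCl, MgCl2, CaCl2), then 30 min at 25 °C with [125I] tracer (100 kBq, 0.03–0.04 nM) plus competitor (10 µM; glycine 1 or 10 mM). Cold washes, imaging plate 3 days, ROI PSL minus background per mm². % control from ≥triplicate slices, three rats.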

[12] = molecular target: T1, Sodium- and chloride-dependent glycine transporter 1 (Rattus norvegicus); test: Binding affinity to GlyT1 in rat brain medullary region at 0.03 to 0.04 nM preincubated for 20 mins in binding buffer before compound addition measured after 30 mins by autoradiography relative to control; type: tissue-based; settings: tested as the 125I-labelled form
Summary of the method: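 Rat brain sagittal sections (20 µm), 20 min preincubation at 25 °C in Tris-HCl pH 7.5 binding buffer, then [125I] tracer (100 kBq, 0.03–0.04 nM) for 30 min at 25 °C. Nonspecific binding taken with 10 µM unlabeled ligand. Imaging-plate read-out as (PSL−BG)/mm². Mean ± SD, n = 4–5 from at least three rats; Mann–Whitney U-test.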

Mus musculus [13] = test: In vivo binding affinity to GlyT1 in ddY mouse brain striatum at 33.3 kBq, iv after 30 mins in presence of N-Me-SSR504734 2 mg/kg, iv administered 15 mins prior to compound administration relative to control; type: functional, organism-based; set-up: dose 2 mg/kg; settings: tested as the 125I-labelled form
Mus musculus [14] = test: In vivo binding affinity to GlyT1 in ddY mouse brain cortex at 33.3 kBq, iv after 60 mins in presence of SSR504734 2 mg/kg, iv administered 15 mins prior to compound administration relative to control; type: functional, organism-based; set-up: dose 2 mg/kg; settings: tested as the 125I-labelled form
Summary of the method: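 Blocking study in male ddY mice (6 weeks, 30–35 g). The blocker (2 mg/kg in 30% DMSO/saline) was injected i.v. 15 min before about 33.3 kBq [125I]tracer i.v.; mice were killed at 30 or 60 min. Brains were divided into cortex, corpus callosum, hippocampus, thalamus, midbrain, medulla and cerebellum, weighed and gamma-counted as % dose/g. Values are mean ± SD, n = 5–6, compared to control by Kruskal–Wallis with Dunn's post-test.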

[15] = molecular target: T1, Sodium- and chloride-dependent glycine transporter 1 (Rattus norvegicus); test: Binding affinity to GlyT1 in rat brain cerebellum at 0.03 to 0.04 nM preincubated for 20 mins in binding buffer before compound addition measured after 30 mins by autoradiography in presence of 0.01 mM NMDA receptor glycine site antagonist L-701,324 relative to control; type: tissue-based; settings: tested as the 125I-labelled form; summary of the method: as §3
Mus musculus [16] = test: In vivo binding affinity to GlyT1 in ddY mouse brain medullary region at 200 kBq, iv after 60 mins by autoradiography relative to control; type: functional, organism-based; settings: Medulla of organ, tested as the 125I-labelled form
Summary of the method: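 Male ddY mice were injected iv with [125I]5 (200 kBq) and killed 60 min post-injection. For blocking, unlabeled blocker (2 mg/kg) was given iv 15 min before the tracer. Frozen brain sagittal sections (20 μm) were exposed to an imaging plate for 7 days. Regional radioactivity was read as PSL/mm² (n = 5) and compared with control by Kruskal–Wallis with Dunn's post-test.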

| Ratio (Nucleic Acid [1]) | Drug uptake (Liver [3]) [% ID/g] | remaining at 5 min [4] [%] | Drug uptake (Spleen) [% ID/g] | Drug uptake (Brain) [% ID/g] | Drug uptake (Blood [5]) [% ID/g] | Drug uptake (Liver [6]) [% ID/g] | Ratio (Nucleic Acid [7]) | Drug uptake (Blood [9]) [% ID/g] | remaining at 1 h [10] [%] | Activity [11] [%] | Activity [12] | Activity [15] [%] | Compound | Activity (Mus musculus [2]) [%] | Activity (Mus musculus [8]) [%] | Activity (Mus musculus [13]) | Activity (Mus musculus [14]) | Activity (Mus musculus [16]) |
| --- | --- | --- | --- | --- | --- | --- | --- | --- | --- | --- | --- | --- | --- | --- | --- | --- | --- | --- |
| 2.46 | 1.82 | 92 | 5.5 | 1.68 | 0.85 | 9.25 | 2.32 | 0.87 | 89 |  |  |  | CN1CCCC[C@H]1[C@@H](NC(=O)c1cccc(C(F)(F)F)c1[125I])c1ccccc1 | 48 | 52 |  |  |  |
|  |  |  |  |  |  |  |  |  |  | 92.5 | Active | 87.1 | CN1CCCC[C@H]1[C@@H](NC(=O)c1cccc(C(F)(F)F)c1I)c1ccccc1 |  |  | Active | inactive | Active |

From ChEMBL document CHEMBL1938298, “Synthesis and characterization of [¹²⁵I]2-iodo N-[(S)-{(S)-1-methylpiperidin-2-yl}(phenyl)methyl]3-trifluoromethyl-benzamide as novel imaging probe for glycine transporter 1” (Bioorg Med Chem, 2011)
